Measured values from ChEMBL document CHEMBL1137451, “Synthesis and evaluation of antifungal properties of a series of the novel 2-amino-5-oxo-4-phenyl-5,6,7,8-tetrahydroquinoline-3-carbonitrile and its analogues” (Bioorg Med Chem, 2007).
Converted amounts (≈) assume the structure as drawn. The source made the active and inactive calls. The calls are words filed in the database; no cut-off is given here.

Legend:
Benjaminiella poitrasii [1] = assay: Inhibition of yeast hypha transition at 20 ug/mL after 4 hrs
Candida albicans [2] = assay: Antifungal activity against Candida albicans 1 after 24 hrs by disc diffusion method; type: functional
How it was run: (§1)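 Disc diffusion on Candida albicans strains 1 and 2 (yeast suspension), Fusarium oxysporum strains 1 and 2 and Mucor sp. (mycelial suspension), spread on YPG or PDA agar. Compound at graded amounts per filter-paper disc, 28 °C for 24 h. MIC taken as the lowest amount giving a 2 mm inhibition zone. Controls: 50% v/v DMSO vehicle, cycloheximide, amphotericin B.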

MCF7 [3] = assay: Antiproliferative activity against human MCF7 cells assessed as cell viability by MTT assay; type: functional, cell-based
How it was run: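 MCF-7 cells in MEM with 10% FBS, 37 °C, 5% CO2, seeded 10,000/well, adhered 24 h. Treated 48 h at 0, 1, 10, 100, 1000 or 2000 µg/ml (DMSO stock diluted in medium), then 24 h recovery. MTT 4 h, 2-propanol solubilisation, A570 against 630 nm. DMSO carrier set as 100% growth; IC50 taken from the dose curve; triplicates.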

Fusarium oxysporum [4] = assay: Antifungal activity against Fusarium oxysporum 1 at 60 ug/disc after 24 hrs by disc diffusion method; type: functional; details: read-out: IZ
How it was run: (§2)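 Yeast suspensions (C. albicans strains 1, 2) and mycelial suspensions (F. oxysporum strains 1, 2; Mucor sp.) spread on YPG (0.3% yeast extract, 0.5% peptone, 1% glucose) or PDA agar. Compound applied on filter-paper discs at the stated amount; 28 °C, 24 h. Read-out is inhibition zone diameter. Controls: 50% v/v DMSO vehicle, cycloheximide, amphotericin B.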

Mucor [5] = assay: Antifungal activity against Mucor at 100 ug/disc after 24 hrs by disc diffusion method; type: functional; details: read-out: IZ
How it was run: as §2

Fusarium oxysporum [6] = assay: Antifungal activity against Fusarium oxysporum 2 after 24 hrs by disc diffusion method; type: functional
How it was run: as §1

Benjaminiella poitrasii [7] = assay: Inhibition of Benjaminiella poitrasii chitin synthase at 4 ug/mL
How it was run: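 Chitin synthase from Benjaminiella poitrasii measured with and without compound at 4 µg/ml, using a non-radioactive chitin synthase assay. Nikkomycin Z used as reference.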

Mucor [8] = assay: Antifungal activity against Mucor at after 24 hrs by disc diffusion method; type: functional
How it was run: as §1

Candida albicans [9] = assay: Antifungal activity against Candida albicans 2 at 60 ug/disc after 24 hrs by disc diffusion method; type: functional; details: read-out: IZ
How it was run: as §2

Candida albicans [10] = assay: Antifungal activity against Candida albicans 2 at 100 ug/disc after 24 hrs by disc diffusion method; type: functional; details: read-out: IZ
How it was run: as §2

Candida albicans [11] = assay: Antifungal activity against Candida albicans 1 at 100 ug/disc after 24 hrs by disc diffusion method; type: functional; details: read-out: IZ
How it was run: as §2

Fusarium oxysporum [12] = assay: Antifungal activity against Fusarium oxysporum 1 at 100 ug/disc after 24 hrs by disc diffusion method; type: functional; details: read-out: IZ
How it was run: as §2

MCF7 [13] = assay: Antiproliferative activity against human MCF7 cells at 1 mg/mL assessed as cell viability by MTT assay; type: functional, cell-based
How it was run: (§3)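 Hep3B or MCF-7 cells in MEM with 10% heat-inactivated FBS at 37 °C, 5% CO2, seeded 10,000/well and left to adhere 24 h. Exposed 48 h to compound diluted from 4 mg/ml DMSO stock, then 24 h in fresh medium. MTT (1 mg/ml, 4 h), formazan dissolved in 2-propanol, read at 570 nm (630 nm reference). DMSO-only wells set as 100% growth; triplicates.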

Hep 3B2 [14] = assay: Antiproliferative activity against human Hep3B cells at 1 mg/mL assessed as cell viability by MTT assay; type: functional, cell-based
How it was run: as §3

Fusarium oxysporum [15] = assay: Antifungal activity against Fusarium oxysporum 2 at 40 ug/disc after 24 hrs by disc diffusion method; type: functional; details: for zone of inhibition at 40 µg/disc: read-out: IZ
How it was run: as §2

Candida albicans [16] = assay: Antifungal activity against Candida albicans 1 at 60 ug/disc after 24 hrs by disc diffusion method; type: functional; details: read-out: IZ
How it was run: as §2

Candida albicans [17] = assay: Antifungal activity against Candida albicans 2 at 40 ug/disc after 24 hrs by disc diffusion method; type: functional; details: for zone of inhibition at 40 µg/disc: read-out: IZ
How it was run: as §2

Mucor [18] = assay: Antifungal activity against Mucor at 60 ug/disc after 24 hrs by disc diffusion method; type: functional; details: read-out: IZ
How it was run: as §2

Fusarium oxysporum [19] = assay: Antifungal activity against Fusarium oxysporum 2 at 100 ug/disc after 24 hrs by disc diffusion method; type: functional; details: read-out: IZ
How it was run: as §2

Candida albicans [20] = assay: Antifungal activity against Candida albicans 2 after 24 hrs by disc diffusion method; type: functional
How it was run: as §1

Mucor [21] = assay: Antifungal activity against Mucor at 40 ug/disc after 24 hrs by disc diffusion method; type: functional; details: for zone of inhibition at 40 µg/disc: read-out: IZ
How it was run: as §2

Fusarium oxysporum [22] = assay: Antifungal activity against Fusarium oxysporum 2 at 60 ug/disc after 24 hrs by disc diffusion method; type: functional; details: read-out: IZ
How it was run: as §2

Hep 3B2 [23] = assay: Antiproliferative activity against human Hep3B cells upto 400 ug/mL assessed as cell viability by MTT assay; type: functional, cell-based
How it was run: as §3

Candida albicans [24] = assay: Antifungal activity against Candida albicans 1 at 40 ug/disc after 24 hrs by disc diffusion method; type: functional; details: for zone of inhibition at 40 µg/disc: read-out: IZ
How it was run: as §2

Fusarium oxysporum [25] = assay: Antifungal activity against Fusarium oxysporum 1 at 40 ug/disc after 24 hrs by disc diffusion method; type: functional; details: for zone of inhibition at 40 µg/disc: read-out: IZ
How it was run: as §2

Fusarium oxysporum [26] = assay: Antifungal activity against Fusarium oxysporum 1 after 24 hrs by disc diffusion method; type: functional
How it was run: as §1

Benjaminiella poitrasii [27] = assay: Inhibition of yeast hypha transition at 4 ug/mL after 4 hrs

MIC (Candida albicans [2]) [µg/disc] | IC50 (MCF7 [3]) [µg/mL] | MIC (Fusarium oxysporum [6]) [µg/disc] | inhibition (Benjaminiella poitrasii [7]) [%] | MIC (Mucor [8]) [µg/disc] | MIC (Candida albicans [20]) [µg/disc] | MIC (Fusarium oxysporum [26]) [µg/disc] | SMILES | inhibition at 20 µg/mL (Benjaminiella poitrasii [1]) [%] | zone of inhibition at 60 µg/disc (Fusarium oxysporum [4]) [mm] | zone of inhibition at 100 µg/disc (Mucor [5]) [mm] | zone of inhibition at 60 µg/disc (Candida albicans [9]) [mm] | zone of inhibition at 100 µg/disc (Candida albicans [10]) [mm] | zone of inhibition at 100 µg/disc (Candida albicans [11]) [mm] | zone of inhibition at 100 µg/disc (Fusarium oxysporum [12]) [mm] | Activity (MCF7 [13]) | Activity (Hep 3B2 [14]) | zone of inhibition at 60 µg/disc (Candida albicans [16]) [mm] | zone of inhibition at 60 µg/disc (Mucor [18]) [mm] | zone of inhibition at 100 µg/disc (Fusarium oxysporum [19]) [mm] | zone of inhibition at 60 µg/disc (Fusarium oxysporum [22]) [mm] | also measured
 |  |  | > 90 |  |  |  | C[C@@H]([C@H](N)C(=O)N[C@H](C(=O)O)[C@H]1O[C@@H](n2ccc(=O)[nH]c2=O)[C@H](O)[C@@H]1O)[C@H](O)c1ccc(O)cn1 [NIKKOMYCIN] |  |  |  |  |  |  |  |  |  |  |  |  |  | inhibition at 4 µg/mL (Benjaminiella poitrasii [27]): > 90%
60 |  | 60 | 61 | 40 | 60 | 60 | CC(=O)N(C(C)=O)c1nc2c(c(-c3ccc(C)cc3)c1C#N)C(=O)CCC2 | 90 | 2 | 10 | 4 | 6 | 6 | 4 |  |  | 4 | 7 | 4 | 2 | Activity (Fusarium oxysporum [15]): inactive; Activity (Candida albicans [17]): inactive; zone of inhibition at 40 µg/disc (Mucor [21]): 3 mm; Activity (Candida albicans [24]): inactive; Activity (Fusarium oxysporum [25]): inactive

The next lines start with the compound.

SMILES | MIC (Candida albicans [2]) [µg/disc] | IC50 (MCF7 [3]) [µg/mL] | MIC (Fusarium oxysporum [6]) [µg/disc] | inhibition (Benjaminiella poitrasii [7]) [%] | MIC (Mucor [8]) [µg/disc] | MIC (Candida albicans [20]) [µg/disc] | MIC (Fusarium oxysporum [26]) [µg/disc] | inhibition at 20 µg/mL (Benjaminiella poitrasii [1]) [%] | zone of inhibition at 60 µg/disc (Fusarium oxysporum [4]) [mm] | zone of inhibition at 100 µg/disc (Mucor [5]) [mm] | zone of inhibition at 60 µg/disc (Candida albicans [9]) [mm] | zone of inhibition at 100 µg/disc (Candida albicans [10]) [mm] | zone of inhibition at 100 µg/disc (Candida albicans [11]) [mm] | zone of inhibition at 100 µg/disc (Fusarium oxysporum [12]) [mm] | Activity (MCF7 [13]) | Activity (Hep 3B2 [14]) | zone of inhibition at 60 µg/disc (Candida albicans [16]) [mm] | zone of inhibition at 60 µg/disc (Mucor [18]) [mm] | zone of inhibition at 100 µg/disc (Fusarium oxysporum [19]) [mm] | zone of inhibition at 60 µg/disc (Fusarium oxysporum [22]) [mm] | also measured
CC(=O)Nc1nc2c(c(-c3cccc(N4C(=O)C=CC4=O)c3)c1C#N)C(=O)CCC2 | 40 | 50 (≈ 125 µM) | 40 | 91 | 40 | 40 | 40 | 95 | 2 | 11 | 2 | 7 | 7 | 6 | Toxic | Toxic | 2 | 9 | 6 | 2 | zone of inhibition at 40 µg/disc (Fusarium oxysporum [15]): 2 mm; zone of inhibition at 40 µg/disc (Candida albicans [17]): 2 mm; zone of inhibition at 40 µg/disc (Mucor [21]): 8 mm; Activity (Hep 3B2 [23]): Non-toxic; zone of inhibition at 40 µg/disc (Candida albicans [24]): 2 mm; zone of inhibition at 40 µg/disc (Fusarium oxysporum [25]): 2 mm
N#Cc1c(N)nc2c(c1-c1cccc([N+](=O)[O-])c1)C(=O)CCC2 | 40 | 293 (≈ 952 µM) | 20 | 81 | 60 | 40 | 20 | 85 | 4 | 15 | 4 | 7 | 7 | 7 | Toxic | Toxic | 4 | 9 | 7 | 4 | zone of inhibition at 40 µg/disc (Fusarium oxysporum [15]): 3 mm; zone of inhibition at 40 µg/disc (Candida albicans [17]): 3 mm; Activity (Mucor [21]): inactive; Activity (Hep 3B2 [23]): Non-toxic; zone of inhibition at 40 µg/disc (Candida albicans [24]): 3 mm; zone of inhibition at 40 µg/disc (Fusarium oxysporum [25]): 3 mm
C[C@@H]1[C@H](O)[C@@H](C)/C=C/C=C/C=C/C=C/C=C/C=C/C=C/[C@H](O[C@@H]2O[C@H](C)[C@@H](O)[C@H](N)[C@@H]2O)C[C@@H]2O[C@](O)(C[C@@H](O)C[C@@H](O)[C@H](O)CC[C@@H](O)C[C@@H](O)CC(=O)O[C@H]1C)C[C@H](O)[C@H]2C(=O)O [AMPHOTERICIN B] | 40 | 60 (≈ 64.9 µM) | 40 |  | 40 | 40 | 40 |  | 6 | 10 | 7 | 12 | 12 | 9 | Toxic | Toxic | 7 | 7 | 9 | 6 | zone of inhibition at 40 µg/disc (Fusarium oxysporum [15]): 3 mm; zone of inhibition at 40 µg/disc (Candida albicans [17]): 4 mm; zone of inhibition at 40 µg/disc (Mucor [21]): 5 mm; Activity (Hep 3B2 [23]): Non-toxic; zone of inhibition at 40 µg/disc (Candida albicans [24]): 4 mm; zone of inhibition at 40 µg/disc (Fusarium oxysporum [25]): 2 mm
